Reference: PMC6387783 (Chemistry & biodiversity, 2018)

Experiments:
HEK293 cells = type: cell-based, human; settings: peptide 2 μM with R18 1 μM vs peptide alone, HBSS, 10 min, 37 °C
Outline: (§1)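 Cells are seeded in μ-slide wells at 20% confluency (HEK293 in poly-L-lysine-coated wells) and grown 24 h, then washed with HBSS (Ca/Mg). Test peptide at 2 μM in HBSS, alone or with R18 1 μM, 10 min, 37 °C, dark; negative control R18 only. Cells washed five times, then live spinning-disk confocal imaging at 37 °C (FAM ex 488 nm, em 525/50 nm). Single-cell intensities background-corrected and normalized to control mean; 30 cells/condition; Kruskal–Wallis test.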

MCF-7 cells = type: cell-based, human; settings: peptide 2 μM with R18 1 μM vs peptide alone, HBSS, 10 min, 37 °C
Outline: as §1

mice = settings: intravenous (tail-vein injection), ref [1]; cited from earlier work

In the case of FAM-octaarginine amide [compound 1], the “effect of membrane dye R18 on peptide permeation” value (HEK293 cells) is listed as “significantly intensified permeation”, the “effect of membrane dye R18 on peptide permeation” value (MCF-7 cells) is listed as “significantly intensified permeation” and the toxicity (mice) is listed as “highly toxic”.
